Consider one compound from ChEMBL document CHEMBL4024779, “Novel Terminal Bipheny-Based Diapophytoene Desaturases (CrtN) Inhibitors as Anti-MRSA/VISR/LRSA Agents with Reduced hERG Activity” (J Med Chem, 2018).

Calls of active or inactive are those of the source. The rule behind the calls is not given here.

Usually IC50 stands for the concentration that inhibits the measured activity by half. One may read the AUC(0-inf) as total exposure, with the tail of the curve extrapolated. A word on the Cmax: it is the maximum level reached in the sampled fluid or tissue. For orientation: clearance means a measure of how efficiently the substance is removed, as volume per time. As usually defined, the bioavailability is dose-corrected exposure relative to a reference, in per cent.

One series concerns the target Cytochrome P450 2C8 (Homo sapiens, UniProt P10632). The series can be described thus: Inhibition of CYP2C8 in human liver microsomes using paclitaxel as substrate upto 10 uM after 20 mins in presence of NADPH by LC-MS/MS analysis. The format is ADME.
The next series addresses Cytochrome P450 2C19 (Homo sapiens, UniProt P33261). The series can be described thus: Inhibition of CYP2C19 in human liver microsomes using mephenytoin as substrate upto 10 uM after 45 mins in presence of NADPH by LC-MS/MS analysis. Type of series: ADME. A general note: Liver microsomes are vesicles of endoplasmic reticulum, rich in cytochrome P450 enzymes.
Series [1] can be described thus: AUC (0 to infinity) in Sprague-Dawley rat at 10 mg/kg, ip administered as single dose by LC-MS/MS analysis. Particulars: in vivo. Further details: dose 10 mg/kg, time infinity, route intraperitoneal. The format is ADME, organism-based.
A short description of series [2]: Cmax in Sprague-Dawley rat at 10 mg/kg, ip administered as single dose by LC-MS/MS analysis. The format is ADME, organism-based. The following applies: in vivo. Set-up: dose 10 mg/kg, route intraperitoneal.
Series [3] can be described thus: Clearance in Sprague-Dawley rat at 5 mg/kg, iv administered as single dose by LC-MS/MS analysis. The format is ADME, organism-based. The following applies: in vivo.
The nature of series [4]: Oral bioavailability in Sprague-Dawley rat at 10 mg/kg administered as single dose by LC-MS/MS analysis. Type of series: ADME, organism-based. Particulars: in vivo.
A short description of series [5]: Cmax in mouse at 2 mg/kg, iv administered as single dose by LC-MS/MS analysis. Type of series: ADME, organism-based. Further details: dose 2 mg/kg, route intravenous. The following applies: in vivo.
Series [6] is described as follows: Oral bioavailability in mouse at 10 mg/kg administered as single dose by LC-MS/MS analysis. The format is ADME, organism-based. The following applies: in vivo.
A short description of series [7]: Inhibition of CrtN in methicillin-resistant Staphylococcus aureus NRS70 assessed as reduction in staphyloxanthin levels after 48 hrs by spectrophotometric method-based pigment inhibition assay.
The nature of series [8]: Inhibition of CrtN in methicillin-resistant Staphylococcus aureus LRSA202 assessed as reduction in staphyloxanthin levels after 48 hrs by spectrophotometric method-based pigment inhibition assay.
The subject of series [9] is Staphylococcus aureus. The series can be described thus: In vivo anti-virulence activity against methicillin-resistant Staphylococcus aureus LRSA56 infected in BALB/c mouse model assessed as reduction in bacterial load in kidney at 0.1 mg bid for 3.5 days administered intraperitoneally 6 hrs post infection by serial dilution method relative to linezolid. Further details: scale not given: the % may be the effect or the level left. Type of series: functional. The gist of the method: (§1)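 Mice were infected by retro-orbital injection with LRSA56 (5.0 × 10^7 CFU) or LRSA202 (7.0 × 10^7 CFU). Compound was given intraperitoneally 6 h after infection. […] Log10 CFU was counted in kidneys and hearts, with groups compared by two-tailed Mann-Whitney test.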

Series [10] deals with Staphylococcus aureus. As to the kind of experiment: In vivo anti-virulence activity against methicillin-resistant Staphylococcus aureus NF65Y infected in BALB/c mouse model assessed as reduction in bacterial load in kidney at 0.1 mg bid for 3.5 days administered intraperitoneally 6 hrs post infection by serial dilution method relative to vancomycin. Type of series: functional, organism-based. Summed up: (§2)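 Mice infected retro-orbitally with S. aureus NF65Y (3.5 × 10^8 CFU) or XN108 (2.1 × 10^8 CFU). Test compound given i.p. b.i.d. starting 6 h post-infection. […] Log10 CFU per kidney and heart counted. Two-tailed Mann−Whitney test.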

The test system of series [11] is Staphylococcus aureus. The series can be described thus: In vivo anti-virulence activity against methicillin-resistant Staphylococcus aureus XN108 infected in BALB/c mouse model assessed as reduction in bacterial load in heart at 0.1 mg bid for 3.5 days administered intraperitoneally 6 hrs post infection by serial dilution method relative to vancomycin. The format is functional, organism-based. The gist of the method:
as §2

Series [12] concerns Staphylococcus aureus. The series can be described thus: In vivo anti-virulence activity against methicillin-resistant Staphylococcus aureus XN108 infected in BALB/c mouse model assessed as reduction in bacterial load in kidney at 0.1 mg bid for 3.5 days administered intraperitoneally 6 hrs post infection by serial dilution method relative to linezolid. The format is functional, organism-based. Summed up: as §2

For series [13], the system named is Staphylococcus aureus. As to the kind of experiment: In vivo anti-virulence activity against methicillin-resistant Staphylococcus aureus XN108 infected in BALB/c mouse model assessed as reduction in bacterial load in kidney at 0.1 mg bid for 3.5 days administered intraperitoneally 6 hrs post infection by serial dilution method relative to vancomycin. The format is functional, organism-based. The gist of the method:
as §2

Series [14] relates to Staphylococcus aureus. The series can be described thus: In vivo anti-virulence activity against Staphylococcus aureus Newman infected in BALB/c mouse model assessed as reduction in bacterial load in kidney at 0.4 mg bid for 3.5 days administered orally 6 hrs post infection by serial dilution method relative to control. Set-up: scale not given: the % may be the effect or the level left. Type of series: functional. The gist of the method:
(§3)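 Mice got 3.1 × 10^7 CFU S. aureus Newman by retro-orbital injection. Oral compound was given b.i.d. for 3.5 d, starting 6 h after infection. […] Log10 CFU was counted per kidney and per heart.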

Series [15] concerns Staphylococcus aureus. As to the kind of experiment: In vivo anti-virulence activity against Staphylococcus aureus Newman infected in BALB/c mouse model assessed as reduction in bacterial load in heart at 0.1 mg bid for 3.5 days administered orally 6 hrs post infection by serial dilution method relative to control. Type of series: functional, organism-based. Summed up:
as §3

For series [16], the system named is Rattus norvegicus. As to the kind of experiment: Toxicity in Sprague-Dawley rat at 60 to 1000 mg/kg, po administered as single dose assessed as poisoning symptoms measured immediately post administration. The format is organism-based. The following applies: in vivo. Summed up:
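Acute toxicity study: 30 rats randomly split into three groups and given a single oral dose (60, 250 or 1000 mg/kg) on day 1. Animals were watched for poisoning symptoms and mortality immediately after dosing and over a 2-week post-treatment period. Behaviour, water/food consumption and body weight were also tracked.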

The subject of series [17] is Rattus norvegicus. The series can be described thus: Toxicity in Sprague-Dawley rat at 60 to 1000 mg/kg, po administered as single dose assessed as changes in water consumption measured during 2 weeks post administration. Particulars: in vivo, 336 h. Type of series: organism-based. Summed up: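 Rats, 30 in total, randomised into three groups. Each received a single oral dose of 60, 250 or 1000 mg/kg on day 1. Poisoning symptoms, mortality, behaviour, water and food consumption and body weight monitored immediately and over 2 weeks.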

Series [18] concerns Staphylococcus aureus. As to the kind of experiment: In vivo anti-virulence activity against methicillin-resistant Staphylococcus aureus LRSA202 infected in BALB/c mouse model assessed as reduction in bacterial load in kidney at 0.1 mg bid for 3.5 days administered intraperitoneally 6 hrs post infection by serial dilution method relative to control. The format is functional, organism-based. Summed up:
as §1

Series [19] has as its target T1, 4,4'-diapophytoene desaturase (4,4'-diaponeurosporene-forming) (Staphylococcus aureus (strain USA300)) (UniProt Q2FDU6).
T1 sequence (whole entry): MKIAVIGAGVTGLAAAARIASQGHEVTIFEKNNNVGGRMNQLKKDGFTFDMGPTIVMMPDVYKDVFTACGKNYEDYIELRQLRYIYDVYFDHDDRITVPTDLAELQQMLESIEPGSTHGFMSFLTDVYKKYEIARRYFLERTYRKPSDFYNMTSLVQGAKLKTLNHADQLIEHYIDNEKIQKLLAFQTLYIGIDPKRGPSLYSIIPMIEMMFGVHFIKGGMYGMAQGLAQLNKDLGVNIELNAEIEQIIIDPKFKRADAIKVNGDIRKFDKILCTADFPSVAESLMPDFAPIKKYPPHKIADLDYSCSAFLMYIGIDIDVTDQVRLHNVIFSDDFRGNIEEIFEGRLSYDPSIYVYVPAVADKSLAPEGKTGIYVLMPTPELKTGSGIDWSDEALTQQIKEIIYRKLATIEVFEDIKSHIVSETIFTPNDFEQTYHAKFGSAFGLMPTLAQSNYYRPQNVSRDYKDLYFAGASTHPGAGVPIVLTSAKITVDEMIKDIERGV
The following applies: Staphylococcus aureus LAC, 1 uM.

Series [20] deals with T2, 4,4'-diapophytoene desaturase (4,4'-diaponeurosporene-forming) (Staphylococcus aureus (strain Mu50 / ATCC 700699)) (UniProt Q99R76).
T2 sequence (whole entry): T1 sequence (whole entry)
Particulars: Staphylococcus aureus subsp. aureus Mu50; 1 uM.

Chain of Cytochrome P450 2C8 (P10632 whole entry): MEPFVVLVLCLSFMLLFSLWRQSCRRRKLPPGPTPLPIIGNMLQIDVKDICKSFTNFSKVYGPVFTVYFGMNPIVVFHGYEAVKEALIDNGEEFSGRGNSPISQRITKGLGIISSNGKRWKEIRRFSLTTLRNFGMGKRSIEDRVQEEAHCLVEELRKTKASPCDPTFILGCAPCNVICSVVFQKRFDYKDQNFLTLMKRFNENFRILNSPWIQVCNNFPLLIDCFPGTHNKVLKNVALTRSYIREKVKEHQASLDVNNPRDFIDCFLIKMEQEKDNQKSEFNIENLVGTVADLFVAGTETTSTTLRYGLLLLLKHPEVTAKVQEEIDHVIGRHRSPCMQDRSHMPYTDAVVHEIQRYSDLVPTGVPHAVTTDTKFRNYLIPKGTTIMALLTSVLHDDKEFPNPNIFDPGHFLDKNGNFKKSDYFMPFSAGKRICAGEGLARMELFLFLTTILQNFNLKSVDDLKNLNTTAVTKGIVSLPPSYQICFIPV
Chain of Cytochrome P450 2C19 (P33261 whole entry): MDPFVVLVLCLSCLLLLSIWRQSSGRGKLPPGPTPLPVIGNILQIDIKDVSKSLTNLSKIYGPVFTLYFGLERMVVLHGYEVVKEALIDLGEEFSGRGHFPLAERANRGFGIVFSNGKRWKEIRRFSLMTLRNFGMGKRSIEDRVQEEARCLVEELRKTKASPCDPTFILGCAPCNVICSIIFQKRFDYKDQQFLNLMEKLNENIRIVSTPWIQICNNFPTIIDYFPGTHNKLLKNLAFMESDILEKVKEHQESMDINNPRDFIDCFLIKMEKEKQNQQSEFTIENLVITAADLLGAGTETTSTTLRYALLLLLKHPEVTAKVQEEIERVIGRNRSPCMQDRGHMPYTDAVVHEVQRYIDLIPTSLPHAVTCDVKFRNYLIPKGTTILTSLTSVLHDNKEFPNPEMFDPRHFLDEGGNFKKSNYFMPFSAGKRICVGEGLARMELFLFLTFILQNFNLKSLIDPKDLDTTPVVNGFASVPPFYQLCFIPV

`CN(C/C=C/c1ccc(-c2ccccc2)cc1)Cc1coc2ccccc12.Cl`: the IC50 on Cytochrome P450 2C8 was over 10000 nM; on Cytochrome P450 2C19, over 10000 nM; in [7], 1.7 nM; in series [8], 1.6 nM. In [1], this compound yielded an AUC(0-inf) of 1090 µg·h/mL. Further, the peak concentration (Cmax) is 130 µg/mL in [2] and 2.23 µg/mL in [5]. The same compound showed a clearance in [3] of 29.2 mL/min/kg. The bioavailability turned out to be 16.3% in series [4] and 83.8% in series [6]. For the same compound, the Activity in the series on Staphylococcus aureus [9] was over 54.3%; in the series on Staphylococcus aureus [14], 90%; in the series on Rattus norvegicus [16], “Non-Toxic”; in the series with Rattus norvegicus [17], “Non-Toxic”. The result in the series with Staphylococcus aureus [10], with Staphylococcus aureus [11], in the series with Staphylococcus aureus [12], with Staphylococcus aureus [13] and in the series with Staphylococcus aureus [18] was Active. Further, the result in the series with Staphylococcus aureus [15] was inactive. The Survival in series [19] stood at 0.7%; in series [20], 2.7%.
